In the library only some 2.3% were active in any assay of this set; here they are far more common.
Scp1 inh: Scp-1 (human) phosphatase inhibition; Q9GZU7; AID 493091; Recombinant Scp1, phosphopeptide, malachite green phosphate absorbance; hit rate 0.88% among 340,000; inhibition, % at 20 µM;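 active means inhibition above about 50% at 20 µM, limit read from the data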;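 further: plate controls were DMSO wells with enzyme for no effect and wells lacking enzyme for full effect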
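Incubation: 45 min enzyme reaction at room temperature / System: truncated SCP-1 phosphatase (76-261aa) / Reagent: Phospho 17-mer peptide substrate / Buffer or medium: Acidic Tris acetate buffer with magnesium and detergent / Signal: absorbance at 630 nm / Doses: one concentration, 20 µM, with 1.0% DMSO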
LMPTP inh: blocks human LMPTP phosphatase | P24666 | recombinant LMPTP-A, OMFP fluorogenic substrate, fluorescence intensity | inhibition, % at 20 µM | hit rate 0.22% among 360,000 | AID 651560;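 active means compounds that cut the enzyme signal by at least half of the control window in the single-dose screen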;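 further: plate controls were DMSO wells with enzyme plus substrate for no effect and substrate without enzyme for full effect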
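Material: LMPTP-A; amount: 0.625 nM enzyme; doses: single 20 µM dose; times: reaction 50 min, room temperature, dark; technique: fluorescence intensity of OMFP turnover product; benchmarks: no-enzyme and uninhibited controls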
NadD block: blocks S. aureus nicotinate mononucleotide adenylyltransferase; purified NadD enzyme, colorimetric absorbance read-out; inhibition, % at 20 µM; hit rate 0.78% among 360,000; AID 602399; in the data active means inhibition above about 26%
STEP inh: STEP (human) phosphatase inhibition | P54829 | recombinant STEP, OMFP fluorogenic substrate, fluorescence | inhibition, % at 20 µM | hit rate 0.25% among 360,000 | AID 588621;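 active means inhibition at 20 µM, scaled per plate between control wells, above about 37%, limit read from the data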;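 further: 0% = DMSO with enzyme and substrate and 100% = substrate only without enzyme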
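Also added – OMFP at 25 µM · Test system – STEP tyrosine phosphatase · Technique – FITC-channel fluorescence of OMFP product · Schedule – 20 min at room temperature, dark · Evaluation – control-normalized % inhibition with plate pattern correction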
SUMO1 PPI mod: alters human SUMO1 binding to SIM partners. inhibition, % at 20 µM. SUMO1 binding to a labelled peptide, TR-FRET, 1 h. P63165. AID 602429. hit rate 0.33% among 360,000; in the data active means inhibition above about 37%
DNMT1 inh: DNMT1 (human) enzyme inhibition. P26358. DNMT1 molecular beacon, Hinp1I cleavage, fluorescence. inhibition (reported as % activation of signal), % at 10 µM. hit rate 0.83% among 360,000; in the data active means inhibition above about 50%
DNMT1 interf DR: counter-screen for DNMT1 inhibitors: spectral interference, dose response. shares compounds with DNMT1 inh. molecular beacon fluorescence. IC50, µM. 200 tested, under 10 active. AID 602382; call rule not given here
DNMT1 confirm: confirmation of human DNMT1 inhibitors. shares compounds with DNMT1 inh. DNMT1 molecular beacon HinP1I cleavage, fluorescence. inhibition, % at 10 µM. hit rate 8% among 2,300. AID 602385;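 active means average inhibition of at least 30% in the single-concentration confirmation test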
Beacon interf: beacon fluorescence artifact counter-screen. shares compounds with DNMT1 inh. DNMT1 molecular beacon spectral interference counterscreen, fluorescence 485/520. activation (fluorescence interference), % at 10 µM. hit rate 1% among 2,300. AID 602387;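 active means activation of at least 30% at 10 µM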;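 further: DNMT1 catalytic domain with a HinP1I cleavage step and a FAM/dabcyl DNA beacon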
Numbers without * were called inactive; x = not tested or not shown.

SMILES	Scp1 inh	LMPTP inh	NadD block	STEP inh	SUMO1 PPI mod	DNMT1 inh	DNMT1 confirm	Beacon interf	others
CCOc1ccc(NC(=O)CN(C)C(=O)c2cc3c(s2)CCC3)cc1OCC	x	16.7	11.2	5.0	16.2	93.5*	14.8	-2.2
CCCCn1c(-c2cccnc2)nc2cc3[nH]c(=O)c(C(C)C)nc3cc21	-8.2	-1.0	8.0	-2.0	-8.8	-10.1	x	x
CN(Cc1ccc(C(C)(C)C)cc1)C(=O)Cc1ccc(S(=O)(=O)N2CCOCC2)s1	-12.8	1.2	-6.1	2.3	1.3	71.4*	3.0	2.9
CCCCc1nc2sc3c(SCC(=O)NCc4ccco4)ncnc3c2c2c1CCC2	46.8	2.6	28.1	4.9	-110.6	78.2*	6.0	4.8
O=c1[nH]c(C2CCCN(S(=O)(=O)c3ccccc3)C2)nc2c1nnn2Cc1cccc(Cl)c1 (configuration not stated)	-6.4	4.2	18.0	-0.1	-0.7	0.1	x	x
O=C(NC1CCCC1)C(C1CC1)n1c(C2CC2)nc2ccccc21 (configuration not stated)	x	-0.6	x	x	1.9	x	x	x
Nc1cc(S(=O)(=O)O)cc([N+](=O)[O-])c1O	33.6	0.6	1.3	17.9	-2.8	66.4*	72.3*	-5.2	DNMT1 interf DR=>99
CC[C@]12c3[nH]c4ccc(OC)cc4c3CCN1C(=O)C(CC(=O)NCCN1CCOCC1)C[C@@H]2C(=O)N1CCN(C(=O)c2ccco2)CC1 (some centres not stated)	6.5	-11.2	2.1	-2.7	-3.3	5.6	x	x
CC1CC(C)CN(S(=O)(=O)c2ccc(C(=O)Nc3nnc(-c4cccs4)o3)cc2)C1 (configuration not stated)	-10.4	2.4	26.2	4.9	6.5	-1.7	x	x
O=C(CNc1cc(S(=O)(=O)N2CCCC2)ccc1OCC(F)(F)F)Nc1cccc(C(F)(F)F)c1	-6.7	0.9	-4.1	-0.4	-2.3	-7.7	x	x
Cc1ccc(NC(=O)COC(=O)Cn2c(C)csc2=O)c([N+](=O)[O-])c1	-2.7	1.8	-0.3	-0.6	-20.3	50.9*	5.3	1.7
Cc1ccc(-c2nn(-c3ccccc3)cc2C=C2SC(=S)N(CCS(=O)(=O)O)C2=O)cc1	x	82.3*	30.0*	5.0	72.2*	76.1*	107.2*	-13.8	DNMT1 interf DR=>99
O=C(Nc1ccccc1C(=O)O)c1cccc(N2C(=O)c3ccccc3C2=O)c1	-9.6	-1.7	-7.6	2.2	-3.7	0.7	x	x
O=C(NCC1CCCO1)c1cc(-c2ccncc2)nc2ccccc12 (configuration not stated)	4.4	0.0	-5.4	1.2	-13.8	0.5	x	x
Cc1cc(C)nc(Nc2ccc(Br)cc2C(=O)O)n1	-9.0	0.0	-4.9	1.1	4.7	55.0*	3.4	6.3
Cc1cc(Cn2nnnc2-c2ccncc2)cc(C)c1O	7.5	-9.2	-2.6	-1.1	-3.0	-8.0	x	x
CCc1ccc(C(=O)/C=C/c2ccc([N+](=O)[O-])o2)cc1	-7.4	1.2	26.0	5.3	0.5	19.9	x	x
O=C1Nc2ccccc2-n2nnnc2C1N1CCN(c2ccc(C(F)(F)F)cn2)CC1 (configuration not stated)	x	0.4	x	x	3.0	x	x	x
O=C(O)c1ccc2c3c(cccc13)C(=O)N(c1ccccc1)C2=O	41.5	5.2	-0.7	12.5	-2.9	62.9*	1.9	-1.5
CC1CCN(C(=O)CSc2nc3c(c(=O)n2C)SC(C)C3)CC1 (configuration not stated)	-4.8	-0.6	-1.7	0.6	1.1	66.7*	7.1	8.8
O=C(Nc1ccc(-c2nc3ncccc3o2)cc1)c1ccc([N+](=O)[O-])o1	-1.8	4.4	7.8	5.4	-17.1	50.2*	-1.8	-1.1
N=c1c(C(=O)NCc2ccco2)cc2c(=O)n3ccccc3nc2n1C1CCCC1	9.6	11.6	0.4	-3.6	-15.9	10.7	x	x
CCc1nc2oc3ccccc3c(=O)c2c(=O)n1Cc1ccccc1	-1.1	-1.6	-2.8	0.4	4.3	-0.6	x	x
C=CCn1c(COc2ccc(Cl)cc2)nnc1SCC(=O)c1c(N)n(C)c(=O)n(C)c1=O	-7.3	17.4	5.4	4.3	-2.2	73.0*	4.3	1.8

Bioassay records: PubChem, Sanford-Burnham Center for Chemical Genomics
